Here are results for 13 molecules from ChEMBL document CHEMBL1148704, “First total synthesis of protoapigenone and its analogues as potent cytotoxic agents” (J Med Chem, 2007).

One test concerns MDA-MB-231. The test can be described thus: Cytotoxicity against human MDA-MB-231 cells after 72 hrs by MTT colorimetric method. Type of test: functional, cell-based. As to conditions: MDA-MB-231, 72 h. In outline:
(§1)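 Cell lines from ATCC, grown in RPMI-1640 with 10% FBS, 100 U/mL penicillin and 100 µg/mL streptomycin at 37 °C, humidified 5% CO₂. Seeded at 5000-10000 cells/well, treated on day two for 72 h. Attached cells then given MTT (0.5 mg/mL, 1 h), formazan solubilized in DMSO, colorimetric readout. IC₅₀ values reported.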

In a further test the test system is A549. The test can be described thus: Cytotoxicity against human A549 cells after 72 hrs by MTT colorimetric method. The test is classed as functional, cell-based. The conditions noted are these: A549, 72 h. Summed up:
as §1

The next test relates to HepG2. The test can be described thus: Cytotoxicity against human HepG2 cells after 72 hrs by MTT colorimetric method. As to conditions: HepG2, 72 h. The test is classed as functional, cell-based.
Test [1] in a line: Cytotoxicity against human Hep3B cells after 72 hrs by MTT colorimetric method. The test is classed as functional, cell-based, Hep 3B2. In outline:
as §1

A further test relates to MCF7. The test can be described thus: Cytotoxicity against human MCF7 cells after 72 hrs by MTT colorimetric method. The conditions noted are these: MCF7, 72 h. Type of test: functional, cell-based. In outline: as §1

With `COc1cc(OC)c2c(=O)cc(C3(O)C=CC(=O)C=C3)oc2c1`, the IC50 in the test on MDA-MB-231 is 0.54 µM; in the test on A549, 1.27 µM; with HepG2, 5.03 µM; in test [1], 0.67 µM; in the test with MCF7, 1.21 µM.

`COC1(c2cc(=O)c3ccccc3o2)C=CC(=O)C=C1`: the IC50 in the test on MDA-MB-231 is 5.49 µM; in the test on A549 it was above 74.6 µM; with HepG2, 40.9 µM; in test [1], 5.41 µM; in the test on MCF7 it was 7.99 µM.

In the case of `O=C1C=CC(O)(c2cc(=O)c3ccccc3o2)C=C1`, the half-maximal inhibitory concentration (IC50) with MDA-MB-231 worked out at 0.71 µM; in the test with A549, 5.24 µM; in the test on HepG2, 6.73 µM; in test [1], 1.26 µM; in the test on MCF7, 1.73 µM.

Take `O=C1C=CC(O)(c2cc(=O)c3c(ccc4ccccc43)o2)C=C1`: the IC50 with MDA-MB-231 is 0.39 µM; in the test on A549, 1.81 µM; in the test with HepG2 it was 3.55 µM; in test [1] it was 0.3 µM; in the test with MCF7 it was 0.66 µM.

On to `COC1(c2cc(=O)c3c(ccc4ccccc43)o2)C=CC(=O)C=C1`, for which the IC50 with MDA-MB-231 was 1.16 µM; in the test on A549, 25.8 µM; in the test with HepG2, 9.94 µM; in test [1], 1.1 µM; in the test with MCF7 it was 2.7 µM.

With `O=C1C=CC(O)(c2cc(=O)c3c(O)cccc3o2)C=C1`, the IC50 worked out at 0.67 µM in the test with MDA-MB-231; 5.07 µM in the test with A549; 4.96 µM in the test with HepG2; 1.3 µM in test [1]; 3.44 µM in the test on MCF7.

Consider `COCOc1cc(O)c2c(=O)cc(C3(O)C=CC(=O)C=C3)oc2c1`, for which the IC50 with MDA-MB-231 came out at 1.73 µM; in the test on A549 it was 24.6 µM; in the test with HepG2 it was 15.6 µM; in test [1], 2.39 µM; with MCF7, 5.24 µM.

`COc1cccc2c1C(=O)c1c(O)c3c(c(O)c1C2=O)C[C@@](O)(C(=O)CO)C[C@@H]3O[C@H]1C[C@H](N)[C@H](O)[C@H](C)O1` [DOXORUBICIN]: the IC50 with MDA-MB-231 came out at 0.14 µM; with A549, 0.36 µM; in test [1] it was 0.62 µM; in the test with MCF7, 0.74 µM.

`COc1cc(OC)c2c(=O)cc(C3(OC)C=CC(=O)C=C3)oc2c1`: the IC50 in the test with MDA-MB-231 was 4.7 µM; in the test with A549, above 61 µM; in the test with HepG2, 27 µM; in test [1], 3.78 µM; with MCF7 it was 4.21 µM.

For the molecule `COc1cc(O)c2c(=O)cc(C3(O)C=CC(=O)C=C3)oc2c1`, the IC50 in the test with MDA-MB-231 is 0.43 µM; in the test with A549 it was 3.1 µM; with HepG2, 0.57 µM; in test [1], 0.67 µM; with MCF7, 1.7 µM.

With `COC1(c2cc(=O)c3c(O)cccc3o2)C=CC(=O)C=C1`, the IC50 with MDA-MB-231 turned out to be 1.9 µM; in the test with A549, 57.6 µM; with HepG2, 26.9 µM; in test [1] it was 2.32 µM; in the test with MCF7 it was 5.46 µM.

With `COC1(c2cc(=O)c3ccc4ccccc4c3o2)C=CC(=O)C=C1`, the IC50 with MDA-MB-231 is 1.07 µM; with A549, 28.3 µM; with HepG2, 14.4 µM; in test [1], 0.6 µM; in the test with MCF7, 2.96 µM.

Turning to `O=C1C=CC(O)(c2cc(=O)c3c(O)cc(O)cc3o2)C=C1` [PROTOAPIGENONE], the IC50 in the test with MDA-MB-231 turned out to be 1.43 µM; with A549, 13.8 µM; in the test with HepG2 it was 8.11 µM; in test [1] it was 2.27 µM; in the test with MCF7, 3.74 µM.
